Measured values published in ChEMBL document CHEMBL1135994, “Potent, novel in vitro inhibitors of the Pseudomonas aeruginosa deacetylase LpxC” (J Med Chem, 2002).

Biological target: T1, UDP-3-O-acyl-N-acetylglucosamine deacetylase (Pseudomonas aeruginosa (strain ATCC 15692 / PAO1 / 1C / PRS 101 / LMG12228), UniProt P47205)
T1 sequence (P47205 whole entry): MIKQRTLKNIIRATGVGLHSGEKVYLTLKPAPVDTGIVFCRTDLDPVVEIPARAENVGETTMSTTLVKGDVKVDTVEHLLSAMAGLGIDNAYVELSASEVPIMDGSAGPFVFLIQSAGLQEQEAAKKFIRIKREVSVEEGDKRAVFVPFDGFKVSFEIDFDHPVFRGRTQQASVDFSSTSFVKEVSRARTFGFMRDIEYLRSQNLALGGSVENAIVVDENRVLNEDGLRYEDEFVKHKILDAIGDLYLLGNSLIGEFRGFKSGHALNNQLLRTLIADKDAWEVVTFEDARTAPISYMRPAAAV
Assay: Inhibition of Pseudomonas aeruginosa UDP-3-O-acyl-N-acetylglucosamine Deacetylase (LpxC) in vitro.
Method in brief: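 Purified recombinant P. aeruginosa LpxC (IPTG-induced, zinc-reconstituted) at 2 nM incubated with 150 nM [3H-acetyl]-UDP-3-O-(R-3-hydroxydecanoyl)-GlcNAc for 90 min at room temperature (22 °C). Buffer is sodium phosphate pH 7.5 with 1 mg/mL BSA. Stopped with activated charcoal suspension. Released [3H]-acetate in the clarified supernatant counted by scintillation. 5 mM EDTA controls define nonspecific tritium release. IC50 determined.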

IC50 | Compound
> 30 µM | O=C(NO)C1COC(c2cnn(-c3ccccc3)c2C(F)(F)F)=N1 (stereo not drawn)
0.16 µM | COc1ccc(C2=NC(C(=O)NO)CO2)cc1OC(F)(F)F (stereo not drawn)
> 50 µM | Cc1ccc(C2=NC(C(=O)NO)CCO2)cc1 (stereo not drawn)
> 30 µM | Cc1c(C2=NC(C(=O)NO)CO2)cnn1-c1ccccc1 (stereo not drawn)
6 µM | O=C(NO)C1COC(c2cccc(OC(F)(F)F)c2)=N1 (stereo not drawn)
2.7 µM | O=C(NO)C1COC(c2ccc(Br)cc2)=N1 (stereo not drawn)
0.35 µM | C=CCCOc1ccc(C2=NC(C(=O)NO)CO2)cc1OC(F)(F)F (stereo not drawn)
10 µM | CCCCn1nc(C2=NC(C(=O)NO)CO2)c2ccccc21 (stereo not drawn)
4.9 µM | O=C(NO)C1COC(c2ccc(F)c(Br)c2)=N1 (stereo not drawn)
7.8 µM | O=C(NO)C1COC(c2ccc(C(F)(F)F)cc2)=N1 (stereo not drawn)
1.3 µM | O=C(NO)C1COC(c2ccc(F)c(C(F)(F)F)c2)=N1 (stereo not drawn)
> 30 µM | O=C(NO)C1COC(c2ccc(O)cc2)=N1 (stereo not drawn)
3.3 µM | C=CCc1c(C)c(C2=NC(C(=O)NO)CO2)cc(F)c1OC (stereo not drawn)
18 µM | CC(=O)c1ccc(C2=NC(C(=O)NO)CO2)cc1 (stereo not drawn)
9.6 µM | O=C(NO)C1COC(c2ccc(OCc3ccccc3C(F)(F)F)c(F)c2)=N1 (stereo not drawn)
58.7 µM | C=CCCOc1ccc(C2=NC(C(=O)NO)CS2)cc1 (stereo not drawn)
9 µM | COc1c(F)cc(C2=NC(C(=O)NO)CO2)cc1Br (stereo not drawn)
5.5 µM | O=C(NO)C1COC(c2[nH]nc3ccccc23)=N1 (stereo not drawn)
17.8 µM | CCCc1cc(C2=NC(C(=O)NO)CS2)cc(OC(F)(F)F)c1OC (stereo not drawn)
1.6 µM | O=C(NO)C1COC(c2cc3cc(F)ccc3[nH]2)=N1 (stereo not drawn)
0.56 µM | O=C(NO)C1COC(c2ccc(COc3cccc([N+](=O)[O-])c3)cc2)=N1 (stereo not drawn)

IC50 | Compound
> 50 µM | O=C(NC(CO)C(=O)NO)c1ccc(F)cc1 (stereo not drawn)
1.4 µM | C=CCOc1ccc(C2=NC(C(=O)NO)CO2)cc1F (stereo not drawn)
0.5 µM | CCCc1cc(C2=NC(C(=O)NO)CO2)cc(OC(F)(F)F)c1OC (stereo not drawn)
7.3 µM | CCCCc1ccc(C2=NC(C(=O)NO)CO2)cc1 (stereo not drawn)
3.9 µM | C=CCCOc1ccc(C(=O)NC(CO)C(=O)NO)cc1 (stereo not drawn)
> 60 µM | Cc1c(C2=NC(C(=O)NO)CS2)cnn1-c1ccccc1 (stereo not drawn)
1.2 µM | Cc1cc(C2=NC(C(=O)NO)CO2)ccc1F (stereo not drawn)
5 µM | O=C(NO)C1COC(c2ccc(OC(F)(F)F)cc2)=N1 (stereo not drawn)
2.5 µM | O=C(NO)C1COC(c2cccc(C(F)(F)F)c2)=N1 (stereo not drawn)
21.2 µM | O=C(NO)C1CCOC(c2ccc(F)c(C(F)(F)F)c2)=N1 (stereo not drawn)
0.84 µM | O=C(NO)C1COC(c2ccc(OCc3cccc(C(F)(F)F)c3)c(F)c2)=N1 (stereo not drawn)
0.96 µM | CCCc1cc(C2=NC(C(=O)NO)CO2)ccc1F (stereo not drawn)
13 µM | O=C(NC(CO)C(=O)NO)c1n[nH]c2ccccc12 (stereo not drawn)
30 µM | O=C(NO)C1COC(c2ccc(OC(F)(F)F)c(Cl)c2)=N1 (stereo not drawn)
46 µM | CCOc1cc(C(=O)NC(CO)C(=O)NO)ccc1F (stereo not drawn)
5.4 µM | O=C(NO)C1COC(c2ccc([N+](=O)[O-])cc2)=N1 (stereo not drawn)
1 µM | O=C(NO)C1COC(c2ccc(OCc3cccc([N+](=O)[O-])c3)cc2)=N1 (stereo not drawn)
> 50 µM | CCCc1cc(C(=O)NC(CO)C(=O)NO)cc(OC(F)(F)F)c1OC (stereo not drawn)
7.5 µM | C=CCOc1ccc(C(=O)NC(CO)C(=O)NO)cc1OC(F)(F)F (stereo not drawn)
0.28 µM | CCCc1ccc(-c2ccc(C3=NC(C(=O)NO)CO3)cc2)cc1 (stereo not drawn)
21.7 µM | O=C(NO)C1CSC(c2ccc(OC(F)(F)F)cc2)=N1 (stereo not drawn)

IC50 | Compound
0.19 µM | CC(C)=CCOc1ccc(C2=NC(C(=O)NO)CO2)cc1OC(F)(F)F (stereo not drawn)
38.5 µM | Cc1ccc(C2=NC(C(=O)NO)CS2)cc1 (stereo not drawn)
5.6 µM | C=CCCOc1ccc(C2=NC(C(=O)NO)CO2)cc1 (stereo not drawn)
0.25 µM | O=C(NO)C1COC(c2ccc(OCc3cccc(F)c3)c(OC(F)(F)F)c2)=N1 (stereo not drawn)
0.3 µM | O=C(NO)C1COC(c2[nH]c3ccc(F)cc3c2Cl)=N1 (stereo not drawn)
> 30 µM | CCCCCCCOc1ccc(C2=NC(C(=O)NO)CO2)cc1 (stereo not drawn)
31.2 µM | O=C(NO)C1CCOC(c2cc3cc(F)ccc3[nH]2)=N1 (stereo not drawn)
6 µM | O=C(NO)C1COC(c2ccc(F)cc2)=N1 (stereo not drawn)
25 µM | O=C(NO)C1COC(c2cc(F)cc(C(F)(F)F)c2)=N1 (stereo not drawn)
4.9 µM | CN(C)c1ccc(C2=NC(C(=O)NO)CO2)cc1 (stereo not drawn)
> 50 µM | Cc1ccc(C(=O)NC(CO)C(=O)NO)cc1 (stereo not drawn)
2.2 µM | C=CCOc1ccc(C2=NC(C(=O)NO)CO2)cc1C(F)(F)F (stereo not drawn)
> 10 µM | O=C(NO)C1COC(c2ccccc2OC(F)(F)F)=N1 (stereo not drawn)
> 30 µM | CC(=O)Nc1ccc(C2=NC(C(=O)NO)CO2)cc1 (stereo not drawn)
62.5 µM | O=C(NO)C1CSC(c2ccc(F)cc2)=N1 (stereo not drawn)
20 µM | Cc1ccc(C2=NC(C(=O)NO)CO2)cc1 (stereo not drawn)
12 µM | CCCCn1nc2ccccc2c1C1=NC(C(=O)NO)CO1 (stereo not drawn)
1 µM | CCOc1cc(C2=NC(C(=O)NO)CO2)ccc1F (stereo not drawn)
5.5 µM | O=C(NO)C1COC(c2ccc(I)cc2)=N1 (stereo not drawn)
0.12 µM | C=CCOc1ccc(C2=NC(C(=O)NO)CO2)cc1OC(F)(F)F (stereo not drawn)

Compound | IC50
O=C(NO)C1COC(c2ccc(C(F)(F)F)nc2)=N1 (stereo not drawn) | 10 µM
